This is an account of results in ChEMBL document CHEMBL3616400, “Design, Synthesis, and Evaluation of Triazole Derivatives That Induce Nrf2 Dependent Gene Products and Inhibit the Keap1-Nrf2 Protein-Protein Interaction” (J Med Chem, 2015).

Series [1] deals with T1, Nuclear factor erythroid 2-related factor 2 (Mus musculus) (UniProt Q60795).
T1 sequence (whole entry): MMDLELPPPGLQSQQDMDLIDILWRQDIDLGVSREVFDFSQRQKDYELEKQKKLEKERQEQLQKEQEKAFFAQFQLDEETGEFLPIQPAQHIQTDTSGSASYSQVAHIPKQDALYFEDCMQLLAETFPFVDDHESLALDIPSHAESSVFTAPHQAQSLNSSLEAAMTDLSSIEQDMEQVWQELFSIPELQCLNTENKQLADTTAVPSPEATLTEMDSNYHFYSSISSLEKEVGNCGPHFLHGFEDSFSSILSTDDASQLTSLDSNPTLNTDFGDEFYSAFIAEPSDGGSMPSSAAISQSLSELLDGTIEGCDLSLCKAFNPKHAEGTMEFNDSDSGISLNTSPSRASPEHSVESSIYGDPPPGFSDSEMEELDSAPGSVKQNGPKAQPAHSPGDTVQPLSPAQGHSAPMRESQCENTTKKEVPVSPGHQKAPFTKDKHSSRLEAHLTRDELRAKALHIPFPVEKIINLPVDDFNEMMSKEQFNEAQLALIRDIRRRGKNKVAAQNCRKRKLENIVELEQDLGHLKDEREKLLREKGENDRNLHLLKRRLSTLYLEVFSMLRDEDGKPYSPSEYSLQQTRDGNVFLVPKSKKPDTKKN
As to the kind of experiment: Activation of Nrf2 in mouse Hepa1c1c7 cells assessed as induction of NQO1 production at 10 uM after 24 hrs by MTT colorimetric assay relative to control. The series is classed as cell-based. Put shortly: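 Hepa1c1c7 mouse hepatoma cells treated at a fixed 10 µM for 24 h. NQO1 enzyme activity read by colorimetric induction assay and expressed as fold induction over control.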
(Tetrazolium assays rely on reduction of a dye to a coloured formazan, in cell work by metabolically active cells.)

In series [2] the target is T1, Nuclear factor erythroid 2-related factor 2 (Mus musculus). As to the kind of experiment: Activation of Nrf2 in mouse Hepa1c1c7 cells assessed as concentration required to 2 fold induction of NQO1 production after 24 hrs by MTT colorimetric assay. The series is classed as cell-based. Put shortly: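 Hepa1c1c7 mouse hepatoma cells exposed to a concentration range for 24 h. NQO1 enzymatic activity measured by colorimetric induction assay. Value reported as CD, the concentration giving a two-fold increase in NQO1 activity.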

In series [3] the target is T2, Keap1/Nrf2 (Homo sapiens) (UniProt Q16236+Q14145). As to the kind of experiment: Inhibition of kelch domain of Keap1 (unknown origin) interaction to high affinity ETGE motif from Nrf2 unknown origin) at 100 uM by fluorescence polarization assay. It is filed as protein assay. Put shortly:
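Fluorescence polarization competition. Keap1 Kelch domain with fluorescein-labelled ETGE peptide FITC-β-DEETGEF-OH (β = β-alanine). Displacement measured with a fixed 100 µM inhibitor; percent inhibition reported.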
On the technique in general: In fluorescence polarisation assays a small probe gives low polarisation when free and higher when bound to something large.

The species named for series [4] is Mus musculus. As to the kind of experiment: Increase of Nrf2 protein level in mouse Hepa1c1c7 cells at 10 uM after 24 hrs by Western blot analysis. The series is classed as functional, cell-based. Put shortly: (§1)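 Hepa1c1c7 cells incubated with test compounds at 10 µM for various exposure times, up to 24 h. Nrf2, HO-1 and NQO1 protein levels assessed by Western blot.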
In general terms: Immunoblotting shows a protein as a band on a membrane.

For series [5], the target named is T3, Keap1/Nrf2 (Homo sapiens, UniProt Q14145). In words: Inhibition of kelch domain of Keap1 (unknown origin) interaction to high affinity ETGE motif from Nrf2 by fluorescence polarization assay. It is filed as protein assay. Put shortly: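 Competitive fluorescence polarization, dose-response format. Keap1 Kelch domain with fluorescein-labelled Nrf2 ETGE peptide FITC-β-DEETGEF-OH. EC50 derived from dose-response curves.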

For series [6], the target named is T1, Nuclear factor erythroid 2-related factor 2 (Mus musculus). As to the kind of experiment: Activation of Nrf2 in mouse Hepa1c1c7 cells assessed as increase of NQO1 expression at 10 uM measured before 24 hrs by Western blot analysis. It is filed as cell-based. Put shortly:
as §1

Series [7] is filed under the species Mus musculus. In words: Increase of Nrf2 protein level in mouse Hepa1c1c7 cells at 10 uM by Western blot analysis. The series is classed as functional, cell-based. Conditions: TDE = time-dependent effect. Put shortly: as §1
Series [8] concerns the target T1, Nuclear factor erythroid 2-related factor 2 (Mus musculus). As to the kind of experiment: Activation of Nrf2 in mouse Hepa1c1c7 cells assessed as increase of HO-1 expression at 10 uM after 6 hrs by Western blot analysis. It is filed as cell-based. Put shortly:
as §1

Series [9] has as its target T2, Keap1/Nrf2 (Homo sapiens). In words: Inhibition of mCherry labeled Keap1 interaction to DLG motif from Nrf2 in human HEK293 cells at 10 uM by FRET based assay. It is filed as cell-based. Put shortly: (§2)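 HEK293 cells were co-transfected with EGFP-Nrf2 and Keap1-mCherry. Each cell was imaged by FLIM twice: once basal and once 1 h after 10 µM compound. EGFP lifetime and FRET efficiency were calculated in the cytoplasm. High- and low-FRET-efficiency populations were scored to distinguish DLG-dependent binding from ETGE-dependent binding.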

Series [10] is described as follows: Therapeutic index, ratio of GI50 for mouse Hepa1c1c7 cells to CD for activation of Nrf2 in mouse Hepa1c1c7 cells assessed as concentration required to 2 fold induction of NQO1 production. The series is classed as cell-based. To be noted: read-out: TI.
Series [11] has as its target T2, Keap1/Nrf2 (Homo sapiens). As to the kind of experiment: Inhibition of mCherry labeled Keap1 interaction to ETGE motif from Nrf2 in human HEK293 cells at 10 uM by FRET based assay. The series is classed as cell-based. Put shortly: as §2
For series [12], the target named is T3, Keap1/Nrf2. In words: Inhibition of Keap1 (unknown origin) interaction to Nrf2. It is filed as protein assay.
The species named for series [13] is Mus musculus. In words: Increase of Nrf2 protein level in mouse Hepa1c1c7 cells at 10 uM after 3 to 6 hrs by Western blot analysis. The series is classed as functional, cell-based. Put shortly:
as §1

Series [14] can be described thus: Cytotoxicity against mouse Hepa1c1c7 cells assessed as cell viability at 200 uM after 24 to 48 hrs by SRB assay. To be noted: read-out: Activity. The series is classed as cell-based. Put shortly:
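Hepa1c1c7 cells exposed to compounds at up to 200 µM for 24 and 48 h. Viability determined by sulforhodamine B assay.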

The target in series [15] is T2, Keap1/Nrf2 (Homo sapiens). In words: Inhibition of kelch domain of Keap1 (unknown origin) interaction to high affinity ETGE motif from Nrf2 unknown origin) in presence of 0 to 1 % v/v Triton X100 by fluorescence polarization assay. It is filed as protein assay.
The target in series [16] is Kelch-like ECH-associated protein 1 (Homo sapiens) (UniProt Q14145). As to the kind of experiment: Binding affinity to kelch domain of Keap1 (unknown origin) using high affinity ETGE motif from Nrf2 unknown origin) at 200 uM by fluorescence polarization assay.

Activity calls are given as the source filed them. No cut-off for these calls is given here.

T2 sequence (Q14145 whole entry, looked up, the tested form may be a part): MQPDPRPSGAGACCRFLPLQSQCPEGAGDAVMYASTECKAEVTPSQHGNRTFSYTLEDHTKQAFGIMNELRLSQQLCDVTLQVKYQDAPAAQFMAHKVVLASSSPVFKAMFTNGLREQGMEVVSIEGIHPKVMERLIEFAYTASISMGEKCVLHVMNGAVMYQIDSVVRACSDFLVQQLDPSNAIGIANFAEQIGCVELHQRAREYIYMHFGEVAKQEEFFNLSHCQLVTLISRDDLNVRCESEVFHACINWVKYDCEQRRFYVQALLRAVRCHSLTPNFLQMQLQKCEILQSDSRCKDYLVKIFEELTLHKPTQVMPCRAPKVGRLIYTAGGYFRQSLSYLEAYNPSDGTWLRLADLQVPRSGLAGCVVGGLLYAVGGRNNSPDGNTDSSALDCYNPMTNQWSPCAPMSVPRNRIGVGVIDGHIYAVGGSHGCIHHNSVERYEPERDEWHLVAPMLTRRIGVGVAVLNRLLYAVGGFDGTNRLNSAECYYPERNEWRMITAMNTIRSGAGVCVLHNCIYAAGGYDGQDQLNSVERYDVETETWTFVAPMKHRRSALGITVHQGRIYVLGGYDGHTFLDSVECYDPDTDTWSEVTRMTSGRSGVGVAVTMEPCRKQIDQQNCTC
T2 sequence (Q16236 whole entry, looked up, the tested form may be a part): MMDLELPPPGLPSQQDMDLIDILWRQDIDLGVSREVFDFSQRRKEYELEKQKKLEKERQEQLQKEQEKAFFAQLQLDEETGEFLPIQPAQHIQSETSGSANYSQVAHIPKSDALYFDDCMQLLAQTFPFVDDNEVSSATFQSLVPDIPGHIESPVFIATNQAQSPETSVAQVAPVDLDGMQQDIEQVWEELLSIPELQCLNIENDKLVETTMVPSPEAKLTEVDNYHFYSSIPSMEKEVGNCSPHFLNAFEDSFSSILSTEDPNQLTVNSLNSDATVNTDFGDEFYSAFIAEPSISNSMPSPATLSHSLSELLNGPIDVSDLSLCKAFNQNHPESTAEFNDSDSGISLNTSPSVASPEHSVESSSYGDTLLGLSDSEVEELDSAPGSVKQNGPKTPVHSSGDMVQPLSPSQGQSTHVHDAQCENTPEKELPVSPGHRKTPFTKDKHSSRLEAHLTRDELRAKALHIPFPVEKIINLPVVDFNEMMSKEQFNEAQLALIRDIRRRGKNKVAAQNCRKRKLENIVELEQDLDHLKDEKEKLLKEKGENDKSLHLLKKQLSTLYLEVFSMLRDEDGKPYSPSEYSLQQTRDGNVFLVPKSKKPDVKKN
T3 sequence (Q16236 whole entry, the tested form may be a part): as the sequence (Q16236 whole entry, looked up, the tested form may be a part) above
T3 sequence (Q14145 whole entry, the tested form may be a part): as the sequence (Q14145 whole entry, looked up, the tested form may be a part) above
Kelch-like ECH-associated protein 1 (Homo sapiens), sequence (Q14145 whole entry, the tested form may be a part): as the sequence (Q14145 whole entry, looked up, the tested form may be a part) above

In general, inhibition refers to the change of the read-out against control, counted positive when it falls. In general, EC50 refers to the concentration needed to bring the measured effect to its halfway point. Low values mean an effect from little substance, high ones a need for much substance. Regarding `CC(C)(C)c1cccc(-n2cc(-c3cccc([N+](=O)[O-])c3)nn2)c1`, in [1], the fold change (FC) turned out to be 1.93. In addition, the CD in series [2] is above 10 µM. Besides, in series [3], the inhibition came to 69.8%. In the series filed under Mus musculus [4], the outcome was inactive. Further, a half-maximal response on Keap1/Nrf2 [5] (EC50) required 37.8 µM.
As to `O=C(O)c1cccc(-n2cc(-c3cccc([N+](=O)[O-])c3)nn2)c1`, the fold change (FC) in series [1] is 0.83. Also, the CD in series [2] is above 10 µM. In [3], this compound returned an inhibition of 80.1%. For the same compound, the response on Keap1/Nrf2 [5] was half-maximal at 5 µM (EC50).
For `CN(C)c1cccc(-n2cc(-c3cccc([N+](=O)[O-])c3)nn2)c1` the same measures were 2.91, 2 µM, 65.4% and 12.7 µM.
For the compound `Cc1cccc(-n2cc(-c3cccc([N+](=O)[O-])c3)nn2)c1`, the outcome in series [6] was inactive. For the same compound, the Activity entry in the series listed under Mus musculus [7] was “tde”. The fold change (FC) in [1] was 2.2. Moreover, the CD in series [2] is 1.3 µM. The result (in series [8]; in the series listed under Mus musculus [4]) was Active. In [3], this compound returned an inhibition of 68.9%. Further, the EC50 on Keap1/Nrf2 [5] was 10 µM.
In the case of `C[S+]([O-])CCCCN=C=S` (configuration not stated) [SULFORAPHANE], the inhibition entry in [9] was “Active”. Moreover, the result in series [6] was inactive. The Activity entry in the series filed under Mus musculus [7] was “tde”. Further, the CD in series [2] turned out to be 0.3 µM. The outcome (in series [8]; in the series filed under Mus musculus [4]) was Active. In addition, the selectivity ratio in series [10] was 250. Moreover, in series [11], the inhibition result is “inactive”.
For the compound Ac-WRQDIDL-OH, the EC50 on Keap1/Nrf2 [12] was found to be 17.1 µM. This counts as double-digit micromolar.
As to `O=[N+]([O-])c1cccc(-c2cn(-c3cccc(I)c3)nn2)c1`, the inhibition result in series [9] and in [15] was “Active” throughout. Also, in series [6], the result was inactive. Besides, in the series listed under Mus musculus [7], the Activity result was “tde”. In addition, the outcome (in the series listed under Mus musculus [13]; in series [8]; in the series filed under Mus musculus [4]; in [16]) was Active. Also, the fold change (FC) in series [1] was found to be 4. The CD in [2] is 0.6 µM. Besides, the viability at 200 µM in series [14] turned out to be 100%. For the same compound, the inhibition in [3] came to 67.2%. The selectivity ratio in series [10] was above 1000. The inhibition result in series [11] was “inactive”. This compound gave an EC50 on Keap1/Nrf2 [5] of 7.1 µM.
Turning to `COc1cccc(-n2cc(-c3cccc([N+](=O)[O-])c3)nn2)c1`, in [1], the fold change (FC) turned out to be 2.56. Further, the CD in series [2] was found to be 4.7 µM. Further, the inhibition in series [3] was 68.2%. Also, the EC50 at Keap1/Nrf2 [5] was determined as 15 µM.
Regarding `O=[N+]([O-])c1cccc(-c2cn(-c3cccc(Br)c3)nn2)c1`, in [1], the fold change (FC) is 2.94. The CD in series [2] was 1.2 µM. For the same compound, the inhibition in [3] was 68.2%. On Keap1/Nrf2 [5], this compound showed an EC50 of 24.5 µM.
On the same counts, the results for `O=[N+]([O-])c1cccc(-c2cn(-c3cccc(Cl)c3)nn2)c1` are 2.5, 0.7 µM, 60.4% and 8.8 µM.
